# Data taken from ChEMBL document CHEMBL4138242, “Synthesis and antibacterial evaluation of novel cationic chalcone derivatives possessing broad spectrum antibacterial activity” (Eur J Med Chem, 2018).
# Active and inactive are the calls of the source. No cut-off for these calls is given here.
# Key:
# Escherichia coli [1] = experiment: Antibacterial activity against drug-resistant NDM1 producing Escherichia coli clinical isolate CF-13-61 after 16 to 20 hrs by broth microdilution method; assay type: functional
# In short: (§1)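 CLSI broth microdilution in Mueller-Hinton broth. A 4-6 h culture was diluted to about 10⁶ CFU/mL and mixed 1:1 with compound dilutions prepared at 256 to 0.5 µg/mL from aqueous stocks. Plates were incubated at 37 °C for 16-20 h and read visually for MIC. Each concentration was run in duplicate, and the experiment was repeated at least twice. Vancomycin and meropenem were comparators.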
# Staphylococcus aureus [2] = experiment: Antibacterial activity against methicillin-resistant Staphylococcus aureus clinical isolate 1207007 after 16 to 20 hrs by broth microdilution method; assay type: functional; in short: as §1
# Klebsiella pneumoniae [3] = experiment: Antibacterial activity against drug-resistant carbapenemase producing Klebsiella pneumoniae clinical isolate KP-14-45 after 16 to 20 hrs by broth microdilution method; assay type: functional; in short: as §1
# Salmonella enterica = experiment: Antibacterial activity against Salmonella enterica ATCC 13076 after 16 to 20 hrs by broth microdilution method; assay type: functional
# In short: (§2)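 Broth microdilution per CLSI. Bacteria grown 4-6 h (about 10⁸ CFU/mL), then diluted to about 10⁶ CFU/mL. Medium: Mueller-Hinton broth, except Luria-Bertani broth for E. coli. Compounds in sterile water, twofold series 256-0.5 µg/mL, mixed 1:1 with inoculum, 37 °C for 16-20 h. MIC is the lowest concentration without visible growth. Duplicate wells; experiment repeated at least twice.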
# Escherichia coli [4] = experiment: Antibacterial activity against drug-resistant NDM1 producing Escherichia coli clinical isolate CF-15-61 after 16 to 20 hrs by broth microdilution method; assay type: functional; in short: as §1
# Klebsiella pneumoniae [5] = experiment: Antibacterial activity against drug-resistant carbapenemase producing Klebsiella pneumoniae clinical isolate KP-14-3 after 16 to 20 hrs by broth microdilution method; assay type: functional; in short: as §1
# Enterococcus faecalis = experiment: Antibacterial activity against Enterococcus faecalis ATCC 29212 after 16 to 20 hrs by broth microdilution method; assay type: functional; in short: as §2
# Staphylococcus aureus [6] = experiment: Antibacterial activity against methicillin-resistant Staphylococcus aureus clinical isolate 1-may after 16 to 20 hrs by broth microdilution method; assay type: functional; in short: as §1
# [7] = Hemolytic activity in sheep RBC after 1 hr; assay type: ADME, cell-based, Ovis aries, Erythrocyte; settings: sheep red blood cells (erythrocytes)
# In short: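 Sheep red blood cells (150 µL suspension) mixed with 50 µL of compound dilutions (5120-10 µg/mL), 1 h at 37 °C, then centrifuged. Supernatant read at 540 nm. Percent hemolysis calculated relative to RBC-only control (0%) and 0.1% Triton X-100 (100%).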
# Staphylococcus aureus [8] = experiment: Antibacterial activity against methicillin-resistant Staphylococcus aureus clinical isolate 20130911034sau after 16 to 20 hrs by broth microdilution method; assay type: functional; in short: as §1
# Escherichia coli [9] = experiment: Antibacterial activity against drug-resistant NDM1 producing Escherichia coli clinical isolate KP-13-58 after 16 to 20 hrs by broth microdilution method; assay type: functional; in short: as §1
# Escherichia coli [10] = experiment: Antibacterial activity against drug-resistant NDM1 producing Escherichia coli clinical isolate EC-14-54 after 16 to 20 hrs by broth microdilution method; assay type: functional; in short: as §1
# Escherichia coli [11] = experiment: Induction of inner membrane permeabilization in Escherichia coli ATCC 25922 at 10 to 20 ug/ml measured every 2 mins for 12 mins by propidium iodide staining-based fluorescence assay; assay type: functional, organism-based
# In short: (§3)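 Mid-log cells (~10⁸ CFU/mL) were suspended in PBS (S. aureus) or HEPES/glucose/KCl (E. coli). They were preincubated with propidium iodide for 30 min (S. aureus) or 40 min (E. coli), and baseline fluorescence was read for 8 min. Compound was added to 20 µg/mL final, and fluorescence (ex 535/em 617 nm) was read every 2 min for 12 min.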
# Staphylococcus aureus [12] = experiment: Antibacterial activity against Staphylococcus aureus ATCC 29213 after 16 to 20 hrs by broth microdilution method; assay type: functional; in short: as §2
# Escherichia coli [13] = experiment: Antibacterial activity against Escherichia coli ATCC 25922 after 16 to 20 hrs by broth microdilution method; assay type: functional; in short: as §2
# Escherichia coli [14] = experiment: Induction of cytoplasmic membrane depolarization in Escherichia coli ATCC 25922 at 10 to 20 ug/ml measured every 2 mins for 12 mins by DiSC35 dye-based fluorescence assay; assay type: functional, organism-based
# In short: (§4)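 Mid-log cells (~10⁸ CFU/mL) were suspended in PBS (S. aureus) or HEPES/glucose/KCl with EDTA (E. coli). They were preloaded with DiSC3(5) for 30 min (S. aureus) or 40 min (E. coli), and baseline fluorescence was read for 8 min. Compound was added to 20 µg/mL final, and fluorescence (ex 622/em 670 nm) was read every 2 min for 12 min. Water served as control.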
# Staphylococcus aureus [15] = experiment: Antibacterial activity against methicillin-resistant Staphylococcus aureus clinical isolate 0831010 after 16 to 20 hrs by broth microdilution method; assay type: functional; in short: as §1
# Escherichia coli [16] = experiment: Antibacterial activity against drug-resistant NDM1 producing Escherichia coli clinical isolate EA-14-61 after 16 to 20 hrs by broth microdilution method; assay type: functional; in short: as §1
# Escherichia coli [17] = experiment: Antibacterial activity against drug-resistant NDM1 producing Escherichia coli clinical isolate EC-13-49 after 16 to 20 hrs by broth microdilution method; assay type: functional; in short: as §1
# Klebsiella pneumoniae [18] = experiment: Antibacterial activity against drug-resistant carbapenemase producing Klebsiella pneumoniae clinical isolate KP-13-45 after 16 to 20 hrs by broth microdilution method; assay type: functional; in short: as §1
# Klebsiella pneumoniae [19] = experiment: Antibacterial activity against drug-resistant carbapenemase producing Klebsiella pneumoniae clinical isolate KP-14-1 after 16 to 20 hrs by broth microdilution method; assay type: functional; in short: as §1
# Klebsiella pneumoniae [20] = experiment: Antibacterial activity against drug-resistant carbapenemase producing Klebsiella pneumoniae clinical isolate KP-14-18 after 16 to 20 hrs by broth microdilution method; assay type: functional; in short: as §1
# Staphylococcus aureus [21] = experiment: Antibacterial activity against methicillin-resistant Staphylococcus aureus clinical isolate 1208143 after 16 to 20 hrs by broth microdilution method; assay type: functional; in short: as §1
# Klebsiella pneumoniae [22] = experiment: Antibacterial activity against drug-resistant carbapenemase producing Klebsiella pneumoniae clinical isolate KP-14-5 after 16 to 20 hrs by broth microdilution method; assay type: functional; in short: as §1
# Escherichia coli [23] = experiment: Antibacterial activity against drug-resistant NDM1 producing Escherichia coli clinical isolate Ecl-14-56 after 16 to 20 hrs by broth microdilution method; assay type: functional; in short: as §1
# Staphylococcus aureus [24] = experiment: Antibacterial activity against methicillin-resistant Staphylococcus aureus clinical isolate 0906202 after 16 to 20 hrs by broth microdilution method; assay type: functional; in short: as §1
# Escherichia coli [25] = experiment: Antibacterial activity against drug-resistant NDM1 producing Escherichia coli clinical isolate Ecl-14-58 after 16 to 20 hrs by broth microdilution method; assay type: functional; in short: as §1
# Klebsiella pneumoniae [26] = experiment: Antibacterial activity against drug-resistant carbapenemase producing Klebsiella pneumoniae clinical isolate KP-14-4 after 16 to 20 hrs by broth microdilution method; assay type: functional; in short: as §1
# Escherichia coli [27] = experiment: Antibacterial activity against drug-resistant NDM1 producing Escherichia coli clinical isolate Ecl-14-59 after 16 to 20 hrs by broth microdilution method; assay type: functional; in short: as §1
# Staphylococcus aureus [28] = experiment: Induction of cytoplasmic membrane depolarization in Staphylococcus aureus ATCC 29213 at 10 to 20 ug/ml measured every 2 mins for 12 mins by DiSC35 dye-based fluorescence assay; assay type: functional, organism-based; in short: as §4
# Staphylococcus aureus [29] = experiment: Antibacterial activity against methicillin-resistant Staphylococcus aureus clinical isolate 20131012632sau after 16 to 20 hrs by broth microdilution method; assay type: functional; in short: as §1
# Escherichia coli [30] = experiment: Antibacterial activity against drug-resistant NDM1 producing Escherichia coli clinical isolate Ecl-13-62 after 16 to 20 hrs by broth microdilution method; assay type: functional; in short: as §1
# Klebsiella pneumoniae [31] = experiment: Antibacterial activity against drug-resistant carbapenemase producing Klebsiella pneumoniae clinical isolate KP-13-54 after 16 to 20 hrs by broth microdilution method; assay type: functional; in short: as §1
# Klebsiella pneumoniae [32] = experiment: Antibacterial activity against drug-resistant carbapenemase producing Klebsiella pneumoniae clinical isolate KP-14-8 after 16 to 20 hrs by broth microdilution method; assay type: functional; in short: as §1
# Escherichia coli [33] = experiment: Antibacterial activity against drug-resistant NDM1 producing Escherichia coli clinical isolate 1460 after 16 to 20 hrs by broth microdilution method; assay type: functional; in short: as §1
# Klebsiella pneumoniae [34] = experiment: Antibacterial activity against drug-resistant carbapenemase producing Klebsiella pneumoniae clinical isolate KP-14-2 after 16 to 20 hrs by broth microdilution method; assay type: functional; in short: as §1
# Klebsiella pneumoniae [35] = experiment: Antibacterial activity against drug-resistant carbapenemase producing Klebsiella pneumoniae clinical isolate EC-13-23 after 16 to 20 hrs by broth microdilution method; assay type: functional; in short: as §1
# Staphylococcus aureus [36] = experiment: Antibacterial activity against methicillin-resistant Staphylococcus aureus clinical isolate 1104060 after 16 to 20 hrs by broth microdilution method; assay type: functional; in short: as §1
# Staphylococcus aureus [37] = experiment: Antibacterial activity against methicillin-resistant Staphylococcus aureus clinical isolate 1105183 cono7 after 16 to 20 hrs by broth microdilution method; assay type: functional; in short: as §1
# Staphylococcus aureus [38] = experiment: Induction of inner membrane permeabilization in Staphylococcus aureus ATCC 29213 at 10 to 20 ug/ml measured every 2 mins for 12 mins by propidium iodide staining-based fluorescence assay; assay type: functional, organism-based; in short: as §3
# Klebsiella pneumoniae [39] = experiment: Antibacterial activity against drug-resistant carbapenemase producing Klebsiella pneumoniae clinical isolate KP-13-55 after 16 to 20 hrs by broth microdilution method; assay type: functional; in short: as §1
# Escherichia coli [40] = experiment: Antibacterial activity against drug-resistant NDM1 producing Escherichia coli clinical isolate SM-15-84 after 16 to 20 hrs by broth microdilution method; assay type: functional; in short: as §1
smiles,measurement,setting,value
CCCCCCCC[N+](C)(C)CC(=O)Nc1ccc(C(=O)/C=C/c2ccc(F)cc2F)cc1.[Cl-],MIC,Escherichia coli [1],2 µg/mL
same,MIC,Staphylococcus aureus [2],0.5 µg/mL
same,MIC,Klebsiella pneumoniae [3],8 µg/mL
same,MIC,Salmonella enterica,4 µg/mL
same,MIC,Escherichia coli [4],4 µg/mL
same,MIC,Klebsiella pneumoniae [5],8 µg/mL
same,MIC,Enterococcus faecalis,2 µg/mL
same,MIC,Staphylococcus aureus [6],1 µg/mL
same,HC50 at 1 h,[7],54 µg/mL
same,MIC,Staphylococcus aureus [8],1 µg/mL
same,MIC,Escherichia coli [9],2 µg/mL
same,MIC,Escherichia coli [10],8 µg/mL
same,Activity,Escherichia coli [11],Active
same,MIC,Staphylococcus aureus [12],2 µg/mL
same,MIC,Escherichia coli [13],4 µg/mL
same,Activity,Escherichia coli [14],Active
same,MIC,Staphylococcus aureus [15],0.5 µg/mL
same,MIC,Escherichia coli [16],4 µg/mL
same,MIC,Escherichia coli [17],4 µg/mL
same,MIC,Klebsiella pneumoniae [18],8 µg/mL
same,MIC,Klebsiella pneumoniae [19],8 µg/mL
same,MIC,Klebsiella pneumoniae [20],8 µg/mL
same,MIC,Staphylococcus aureus [21],2 µg/mL
same,MIC,Klebsiella pneumoniae [22],4 µg/mL
same,MIC,Escherichia coli [23],4 µg/mL
same,MIC,Staphylococcus aureus [24],4 µg/mL
same,MIC,Escherichia coli [25],4 µg/mL
same,MIC,Klebsiella pneumoniae [26],4 µg/mL
same,MIC,Escherichia coli [27],4 µg/mL
same,Activity,Staphylococcus aureus [28],Active
same,MIC,Staphylococcus aureus [29],4 µg/mL
same,MIC,Escherichia coli [30],4 µg/mL
same,MIC,Klebsiella pneumoniae [31],4 µg/mL
same,MIC,Klebsiella pneumoniae [32],4 µg/mL
same,MIC,Escherichia coli [33],4 µg/mL
same,MIC,Klebsiella pneumoniae [34],16 µg/mL
same,MIC,Klebsiella pneumoniae [35],8 µg/mL
same,MIC,Staphylococcus aureus [36],8 µg/mL
same,MIC,Staphylococcus aureus [37],1 µg/mL
same,Activity,Staphylococcus aureus [38],Active
same,MIC,Klebsiella pneumoniae [39],8 µg/mL
same,MIC,Escherichia coli [40],16 µg/mL
CCCCCCCC[N+](C)(C)CC(=O)Nc1ccc(C(=O)/C=C/c2ccccc2C(F)(F)F)cc1.[Cl-],MIC,Escherichia coli [1],4 µg/mL
same,MIC,Staphylococcus aureus [2],2 µg/mL
same,MIC,Klebsiella pneumoniae [3],8 µg/mL
same,MIC,Salmonella enterica,16 µg/mL
same,MIC,Escherichia coli [4],4 µg/mL
same,MIC,Klebsiella pneumoniae [5],8 µg/mL
same,MIC,Enterococcus faecalis,4 µg/mL
same,MIC,Staphylococcus aureus [6],0.5 µg/mL
same,HC50 at 1 h,[7],136 µg/mL
same,MIC,Staphylococcus aureus [8],0.5 µg/mL
same,MIC,Escherichia coli [9],1 µg/mL
same,MIC,Escherichia coli [10],16 µg/mL
same,Activity,Escherichia coli [11],Active
same,MIC,Staphylococcus aureus [12],2 µg/mL
same,MIC,Escherichia coli [13],8 µg/mL
same,Activity,Escherichia coli [14],Active
same,MIC,Staphylococcus aureus [15],0.5 µg/mL
same,MIC,Escherichia coli [16],8 µg/mL
same,MIC,Escherichia coli [17],8 µg/mL
same,MIC,Klebsiella pneumoniae [18],8 µg/mL
same,MIC,Klebsiella pneumoniae [19],> 128 µg/mL
same,MIC,Klebsiella pneumoniae [20],16 µg/mL
same,MIC,Staphylococcus aureus [21],1 µg/mL
same,MIC,Klebsiella pneumoniae [22],8 µg/mL
same,MIC,Escherichia coli [23],4 µg/mL
same,MIC,Staphylococcus aureus [24],1 µg/mL
same,MIC,Escherichia coli [25],8 µg/mL
same,MIC,Klebsiella pneumoniae [26],8 µg/mL
same,MIC,Escherichia coli [27],8 µg/mL
same,Activity,Staphylococcus aureus [28],Active
same,MIC,Staphylococcus aureus [29],4 µg/mL
same,MIC,Escherichia coli [30],8 µg/mL
same,MIC,Klebsiella pneumoniae [31],4 µg/mL
same,MIC,Klebsiella pneumoniae [32],8 µg/mL
same,MIC,Escherichia coli [33],8 µg/mL
same,MIC,Klebsiella pneumoniae [34],> 128 µg/mL
same,MIC,Klebsiella pneumoniae [35],4 µg/mL
same,MIC,Staphylococcus aureus [36],16 µg/mL
same,MIC,Staphylococcus aureus [37],1 µg/mL
same,Activity,Staphylococcus aureus [38],Active
same,MIC,Klebsiella pneumoniae [39],16 µg/mL
same,MIC,Escherichia coli [40],128 µg/mL
